For 12 compounds, IC50, CC50 and EC50 results are on record in ChEMBL document CHEMBL4007430, “Synthesis and Cytostatic and Antiviral Profiling of Thieno-Fused 7-Deazapurine Ribonucleosides” (J Med Chem, 2017).

Series [1] concerns CCRF-CEM. As to the kind of experiment: Cytotoxicity against human CCRF-CEM cells assessed as cell growth inhibition after 72 hrs by MTS assay. Background: Tetrazolium assays rely on reduction of a dye to a coloured formazan, in cell work by metabolically active cells.
Series [2] can be described thus: Cytotoxicity against human HuH7 cells. The class given is cell-based, Huh-7.
Series [3] relates to K562. Put plainly: Cytotoxicity against human K562 cells assessed as cell growth inhibition after 72 hrs by MTS assay. Type of series: functional, cell-based. As to conditions: K562, 72 h. Summed up:
(§1)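 Cells were exposed to compound for 3 days, then stained with MTS as a quantitative metabolic read-out. IC50 is the concentration that inhibits cell growth by 50%.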

Series [4] relates to HeLa S3. Put plainly: Cytotoxicity against human HeLaS3 cells assessed as reduction in cell viability after 72 hrs by XTT assay. Type of series: functional, cell-based. As to conditions: HeLa S3, 72 h. The gist of the method: (§2)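 Cells were incubated with compound for 3 days. Viability was then measured with the XTT tetrazolium assay.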
The test system of series [5] is MRC5. Put plainly: Cytotoxicity against human MRC5 cells assessed as cell growth inhibition after 72 hrs by MTS assay. Type of series: cell-based. As to conditions: MRC5, 72 h. The gist of the method:
as §1

Series [6] relates to Hepatitis C virus. Put plainly: Anti-HCV activity against Hepatitis C virus genotype 2a infected in human Huh7 replicon cells after 96 hrs by luciferase reporter gene assay. The class given is functional, cell-based, Hepacivirus hominis. As to conditions: Huh-7, 96 h.
Series [7] concerns HL-60. Put plainly: Cytotoxicity against human HL60 cells assessed as reduction in cell viability after 72 hrs by XTT assay. Type of series: functional, cell-based. As to conditions: HL-60, 72 h. The gist of the method: as §2
Series [8] concerns U2OS. Put plainly: Cytotoxicity against human U2OS cells assessed as cell growth inhibition after 72 hrs by MTS assay. The class given is functional, cell-based.
For series [9], the system named is HCT-116. As to the kind of experiment: Cytotoxicity against p53 deficient human HCT116 cells assessed as cell growth inhibition after 72 hrs by MTS assay. As to conditions: HCT-116, 72 h. The class given is functional, cell-based. The gist of the method:
as §1

A short description of series [10]: Cytotoxicity against human K562-TAX cells assessed as cell growth inhibition after 72 hrs by MTS assay. The class given is functional, cell-based. Summed up:
as §1

Series [11] deals with A549. As to the kind of experiment: Cytotoxicity against human A549 cells assessed as cell growth inhibition after 72 hrs by MTS assay. The class given is functional, cell-based. As to conditions: A549, 72 h. Summed up: as §1
Series [12] concerns Hepatitis C virus. As to the kind of experiment: Anti-HCV activity against Hepatitis C virus genotype 1b infected in human Huh7 replicon cells after 96 hrs by luciferase reporter gene assay. Type of series: functional, cell-based, Hepacivirus hominis. As to conditions: Huh-7, 96 h. For orientation: In antiviral work, replicon cells carry a viral genome segment that copies itself.

Series [13] has as its system HCT-116. Put plainly: Cytotoxicity against human HCT116 cells assessed as cell growth inhibition after 72 hrs by MTS assay. Type of series: functional, cell-based. As to conditions: HCT-116, 72 h. The gist of the method:
as §1

Series [14] can be described thus: Cytotoxicity against mrp-1/mdr-1 overexpressing human CEM-DNR-bulk cells assessed as cell growth inhibition after 72 hrs by MTS assay. Type of series: functional, cell-based. The gist of the method: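 Cells were exposed to compound for 3 days, then stained with MTS as a quantitative metabolic read-out.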
Series [15] has as its system BJ. As to the kind of experiment: Cytotoxicity against human BJ cells assessed as cell growth inhibition after 72 hrs by MTS assay. Type of series: cell-based. Summed up:
as §1

The subject of series [16] is HepG2. As to the kind of experiment: Cytotoxicity against human HepG2 cells assessed as reduction in cell viability after 72 hrs by XTT assay. The class given is functional, cell-based. As to conditions: HepG2, 72 h. The gist of the method: as §2

Each structure is given as a SMILES string.

Broadly, the IC50 is the point on the concentration scale where inhibition reaches its midpoint. What is called CC50 is the concentration that lowers cell viability or growth by half. By EC50 is commonly meant the concentration that produces a half-maximal response. A high value points to a less potent agent. Regarding `OC[C@H]1O[C@@H](n2c3ccsc3c3c(-c4cc5ccccc5o4)ncnc32)[C@H](O)[C@@H]1O`, the IC50 in [1] is 6.86 µM; in [3], 15.4 µM; in series [4], 24.3 µM; in [5] it was 32.6 µM; in series [7], 2.38 µM; in series [8], 18.5 µM. Besides, the 50% inhibitory concentration (IC50) in [9] is 12.3 µM; in [10] it was 17.9 µM; in [11], 21.2 µM; in series [13], 16.2 µM; in series [14], 14.4 µM; in series [15], 23 µM. The IC50 in [16] is 4.28 µM. For the same compound, the CC50 in series [2] was in the range of 19.6 to 26.6 µM. Also, the EC50 in series [6] is 13.9 µM; in series [12], 2.1 µM.

With `CN(C)c1ncnc2c1c1ccsc1n2[C@@H]1O[C@H](CO)[C@@H](O)[C@H]1O`, the half-maximal inhibitory concentration (IC50) in [1], in series [3], in series [4], in series [5], in series [7] and in [8] was greater than 50 µM in each case. The concentration for half-maximal inhibition (IC50) in [9], in series [10], in [11], in [13], in series [14] and in series [15] was greater than 50 µM each time. Further, the IC50 in series [16] is greater than 50 µM.

As for `OC[C@H]1O[C@@H](n2c3ccsc3c3c(-c4ccoc4)ncnc32)[C@H](O)[C@@H]1O`, the IC50 was 3.61 µM in series [1]; greater than 50 µM in series [3]; greater than 50 µM in [4]; greater than 50 µM in [5]; greater than 50 µM in [7]; greater than 50 µM in series [8]. Besides, the concentration for half-maximal inhibition (IC50) is greater than 50 µM in series [9]; greater than 50 µM in series [10]; greater than 50 µM in [11]; greater than 50 µM in series [13]; greater than 50 µM in [14]; 32 µM in series [15]. Moreover, in [16], the IC50 is greater than 50 µM.

With `OC[C@H]1O[C@@H](n2c3ncnc(-c4ccco4)c3c3ccsc32)[C@H](O)[C@@H]1O`, the 50% inhibitory concentration (IC50) in series [1], in series [3], in series [4], in series [5], in series [7] and in series [8] was greater than 50 µM each time. Moreover, the 50% inhibitory concentration (IC50) in [9], in [10], in series [11], in series [13], in series [14] and in series [15] was greater than 50 µM throughout. The IC50 in series [16] was greater than 50 µM.

As for `Nc1ncnc2c1c1ccsc1n2[C@@H]1O[C@H](CO)[C@@H](O)[C@H]1O`, the IC50 in [1] is 0.3 µM; in series [3] it was 36.3 µM; in series [4], greater than 50 µM; in series [5], greater than 50 µM; in [7], 0.95 µM; in [8], 0.51 µM. The concentration for half-maximal inhibition (IC50) in [9] was 10.9 µM; in [10] it was 0.82 µM; in [11], 30.1 µM; in series [13] it was 46.7 µM; in series [14], 41.2 µM; in series [15], 1.09 µM. Also, the IC50 in series [16] turned out to be 1.46 µM. For the same compound, in [2], the CC50 is greater than 44.4 µM. For the same compound, the EC50 was greater than 44.4 µM in series [6] and 17.5 µM in series [12].

As to `CC(C)C(=O)OC[C@H]1O[C@@H](n2ccc(N)nc2=O)[C@](C)(F)[C@@H]1OC(=O)C(C)C` [MERICITABINE], in series [2], the cytotoxic concentration (CC50) was greater than 44.4 µM.

Consider `CN(C)c1ncnc2c1c1sccc1n2[C@@H]1O[C@H](CO)[C@@H](O)[C@H]1O`, for which the half-maximal inhibitory concentration (IC50) was 47.6 µM in series [1]; greater than 50 µM in [3]; greater than 50 µM in series [4]; greater than 50 µM in series [5]; greater than 50 µM in series [7]; greater than 50 µM in series [8]. Besides, the IC50 in series [9], in series [10], in series [11], in series [13], in series [14] and in series [15] was greater than 50 µM throughout. For the same compound, the concentration for half-maximal inhibition (IC50) in series [16] was greater than 50 µM.

For `OC[C@H]1O[C@@H](n2c3ccsc3c3c(-c4ccco4)ncnc32)[C@H](O)[C@@H]1O`, the concentration for half-maximal inhibition (IC50) in series [1], in series [3], in series [4], in series [5], in [7] and in [8] was greater than 50 µM throughout. Besides, the IC50 in series [9], in series [10], in series [11], in series [13], in series [14] and in [15] was greater than 50 µM throughout. In addition, in series [16], the IC50 is greater than 50 µM.

On to `Nc1ccn([C@@H]2O[C@H](CO)[C@@H](O)C2(F)F)c(=O)n1` [GEMCITABINE], for which the IC50 in series [5] and in [15] was greater than 50 µM throughout.

`Nc1ncnc2c1c1sccc1n2[C@@H]1O[C@H](CO)[C@@H](O)[C@H]1O`: the IC50 in series [1] is 6.22 µM; in [3], 6.16 µM; in [4] it was 1.54 µM; in series [5], 30.3 µM; in [7], 0.31 µM; in [8], 2.5 µM. Further, the IC50 in [9] was 4.37 µM; in [10], 4.28 µM; in [11], 11.9 µM; in series [13], 5.39 µM; in [14] it was 15.2 µM; in series [15], 16.8 µM. Also, the IC50 in series [16] worked out at 0.56 µM. The same compound returned a CC50 in series [2] of 16.4 to 17.2 µM. Also, the EC50 in series [6] was 13.5 µM; in series [12] it was 5.02 µM.

On to `OC[C@H]1O[C@@H](n2c3ncnc(-c4cc5ccccc5o4)c3c3ccsc32)[C@H](O)[C@@H]1O`, for which the half-inhibitory concentration (IC50) is 15.9 µM in series [1]; 29.7 µM in [3]; greater than 50 µM in series [4]; 37.5 µM in series [5]; greater than 50 µM in series [7]; 33.1 µM in series [8]. The concentration for half-maximal inhibition (IC50) in series [9] is greater than 50 µM; in [10] it was 14.9 µM; in series [11] it was greater than 50 µM; in series [13], 47.1 µM; in series [14], 20.6 µM; in series [15] it was 36.8 µM. Also, the concentration for half-maximal inhibition (IC50) in [16] is greater than 50 µM. In [2], this compound returned a CC50 greater than 44.4 µM. In addition, the EC50 in series [6] came to 14.1 µM; in series [12], 2.05 µM.

For the compound `OC[C@H]1O[C@@H](n2c3ncnc(-c4ccoc4)c3c3ccsc32)[C@H](O)[C@@H]1O`, the IC50 in series [1], in series [3], in series [4], in [5], in series [7] and in [8] was greater than 50 µM throughout. Moreover, the half-inhibitory concentration (IC50) in series [9], in [10], in series [11], in [13], in series [14] and in series [15] was greater than 50 µM each time. Moreover, in series [16], the IC50 is greater than 50 µM.
